Measured values from different studies.
Lines come from different studies, so protocols differ. pEC50, pIC50, pKi: −log10 of the molar value.
DRD3: D(3) dopamine receptor (DRD3, Homo sapiens, UniProt P35462)
CA12: Carbonic anhydrase 12 (CA12, Homo sapiens, UniProt O43570)
ACE: Angiotensin-converting enzyme (ACE, Homo sapiens, UniProt P12821)
GHSR: Growth hormone secretagogue receptor type 1 (GHSR, Homo sapiens, UniProt Q92847)

SMILES | target | read-out | mode | technique | endpoint | value
Cc1[nH]c(C)c(S(=O)(=O)Nc2ccc(S(=O)(=O)F)c(F)c2)c1C(=O)N1CCC(F)(F)C1 | DRD3 | β-arrestin recruitment | antagonist |  | pIC50 | 5.19
O=C(Nc1ccc2c(c1)C=CCP(=O)(O)O2)c1cccs1 | CA12 | enzyme activity | inhibitor | stopped-flow | pKi | 7.13
CC(C)[C@H](NC(=O)[C@@H](N)CCC(=O)O)C(=O)N[C@@H](CC(N)=O)C(=O)N[C@@H](Cc1ccc(O)cc1)C(=O)N[C@@H](CC(=O)O)C(=O)O | ACE | enzyme activity | inhibitor |  | pIC50 | ~2.81
CC[C@H](C)[C@H](NC(=O)[C@H](C)NC(=O)[C@H](CCCNC(=N)N)NC(=O)[C@H](CCC(=O)O)NC(=O)[C@H](CCCNC(=N)N)NC(=O)[C@H](CCC(=O)O)NC(=O)[C@H](CC(C)C)NC(=O)[C@H](CC(C)C)NC(=O)[C@H](CCCNC(=N)N)NC(=O)[C@H](CCCNC(=N)N)NC(=O)[C@H](CCC(N)=O)NC(=O)[C@H](Cc1c[nH]cn1)NC(=O)[C@H](CCC(=O)O)NC(=O)[C@@H]1CCCN1C(=O)[C@H](CO)NC(=O)[C@H](CC(C)C)NC(=O)[C@H](Cc1ccccc1)NC(=O)[C@H](Cc1c[nH]c2ccccc12)NC(=O)[C@H](CO)NC(=O)CN)C(=O)N1CCC[C@H]1C(=O)N1CCC[C@H]1C(=O)N1CCC[C@H]1C(=O)N1CCC[C@H]1C(=O)N[C@H](C(=O)N[C@H](C(=O)N1CCC[C@H]1C(=O)N[C@@H](CC(C)C)C(=O)O)C(C)C)C(C)C | GHSR | calcium signal | agonist | fluorescence | pEC50 | 6.80
CCOC(=O)c1ccc(OC(=O)CCCCCN=C(N)N)cc1 | Kallikrein-2 (Homo sapiens, UniProt P20151) | enzyme activity | inhibitor |  | pIC50 | 6.37
CC(C)C[C@H](NC(=O)[C@@H](NC(=O)[C@@H](NC(=O)[C@@H]1CCCN1C(=O)[C@@H](N)CCC(=O)O)C(C)C)[C@@H](C)O)C(=O)O | ACE | enzyme activity | inhibitor |  | pIC50 | ~3.36
CC[C@H](C)[C@H](NC(=O)[C@H](C)NC(=O)[C@H](C)NC(=O)[C@H](CCC(=O)O)NC(=O)[C@H](CCCNC(=N)N)NC(=O)[C@H](C)NC(=O)[C@H](CC(C)C)NC(=O)[C@H](CC(C)C)NC(=O)[C@H](CCCNC(=N)N)NC(=O)[C@H](CCCNC(=N)N)NC(=O)[C@H](C)NC(=O)[C@H](Cc1c[nH]cn1)NC(=O)[C@H](CCC(=O)O)NC(=O)[C@@H]1CCCN1C(=O)[C@H](CO)NC(=O)[C@H](CC(C)C)NC(=O)[C@H](Cc1ccccc1)NC(=O)[C@H](Cc1c[nH]c2ccccc12)NC(=O)[C@H](CO)NC(=O)CN)C(=O)N1CCC[C@H]1C(=O)N1CCC[C@H]1C(=O)N1CCC[C@H]1C(=O)N1CCC[C@H]1C(=O)N[C@H](C(=O)N[C@H](C(=O)N1CCC[C@H]1C(=O)N[C@@H](CC(C)C)C(=O)O)C(C)C)C(C)C | GHSR | calcium signal | agonist | fluorescence | pEC50 | 6.82
CCC(CNc1nc(-c2cn3ccnc3cc2C)nc2ccccc12)c1ccccc1 (centres unmarked) | Sodium-dependent dopamine transporter (SLC6A3, Homo sapiens, UniProt Q01959) | ligand displacement |  | radioligand | pIC50 | 5.34
CC(C)C[C@H](NC(=O)CNC(=O)[C@H](CCCNC(=N)N)NC(=O)[C@H](Cc1c[nH]c2ccccc12)NC(=O)[C@H](Cc1ccccc1)NC(=O)[C@@H]1CCCN1C(=O)CN)C(=O)N[C@@H](CO)C(=O)N[C@@H](CCCNC(=N)N)C(=O)N[C@@H](CCCNC(=N)N)C(=O)N1CCC[C@H]1C(=O)N[C@@H](CC(C)C)C(=O)N[C@@H](CCCNC(=N)N)C(=O)O | GHSR | calcium signal | antagonist | fluorescence | pIC50 | 5.47
N#C[Se]Cc1cc(=O)oc2cc(O)ccc12 | CA12 | enzyme activity | inhibitor | stopped-flow | pKi | 7.03
Cc1ccc(C(=O)Nc2ccc3c(c2)C=CCP(=O)(O)O3)cc1 | CA12 | enzyme activity | inhibitor | stopped-flow | pKi | 8.11
CC(C)C[C@H](NC(=O)[C@H](Cc1ccc(O)cc1)NC(=O)[C@@H](N)C(C)C)C(=O)N[C@@H](CCC(=O)O)C(=O)N[C@@H](CCC(N)=O)C(=O)O | ACE | enzyme activity | inhibitor | absorbance | pIC50 | 4.55
O=C(Nc1ccc(C(F)(F)F)cc1)Nc1ccc2c(c1)C=CCP(=O)(O)O2 | CA12 | enzyme activity | inhibitor | stopped-flow | pKi | < 5.00
CC[C@H](C)[C@H](NC(=O)[C@H](Cc1ccccc1)NC(=O)[C@H](CC(=O)O)NC(=O)[C@H](CCCNC(=N)N)NC(=O)[C@@H](NC(=O)[C@H](C)NC(=O)[C@H](CCCCN)NC(=O)[C@H](CCCNC(=N)N)NC(=O)[C@H](CCC(=O)O)NC(=O)[C@H](CC(C)C)NC(=O)[C@H](CC(C)C)NC(=O)[C@H](CCC(=O)O)NC(=O)[C@H](CC(=O)O)NC(=O)[C@H](Cc1c[nH]c2ccccc12)NC(=O)[C@H](CC(C)C)NC(=O)[C@H](CO)NC(=O)[C@@H](NC(=O)[C@H](Cc1ccccc1)NC(=O)[C@H](CCC(=O)O)NC(=O)[C@H](CC(C)C)NC(=O)[C@H](CCC(=O)O)NC(=O)CNC(=O)[C@@H]1CCCN1)[C@@H](C)O)C(C)C)C(=O)N[C@@H](C)C(=O)N[C@@H](Cc1c[nH]cn1)C(=O)N[C@@H](CC(C)C)C(=O)N[C@@H](CCCCN)C(=O)N[C@@H](CCC(N)=O)C(=O)O | Glucagon-like peptide 1 receptor (GLP1R, Homo sapiens, UniProt P43220) | calcium signal | antagonist | fluorescence | pIC50 | 5.79
O=C(Nc1ccc2c(c1)C=CCP(=O)(O)O2)c1ccc2ccccc2c1 | CA12 | enzyme activity | inhibitor | stopped-flow | pKi | 7.57
CC[C@H](C)[C@H](NC(=O)[C@H](C)NC(=O)[C@H](C)NC(=O)[C@H](CCC(=O)O)NC(=O)[C@H](CCCNC(=N)N)NC(=O)[C@H](C)NC(=O)[C@H](CC(C)C)NC(=O)[C@H](CC(C)C)NC(=O)[C@H](CCCNC(=N)N)NC(=O)[C@H](CCCNC(=N)N)NC(=O)[C@H](CC(C)C)NC(=O)[C@H](Cc1c[nH]cn1)NC(=O)[C@H](CCC(=O)O)NC(=O)[C@@H]1CCCN1C(=O)[C@H](CO)NC(=O)[C@H](CC(C)C)NC(=O)[C@H](Cc1ccccc1)NC(=O)[C@H](Cc1ccc(O)cc1)NC(=O)[C@H](CO)NC(=O)CN)C(=O)N1CCC[C@H]1C(=O)N1CCC[C@H]1C(=O)N1CCC[C@H]1C(=O)N1CCC[C@H]1C(=O)N[C@H](C(=O)N[C@@H](CC(C)C)C(=O)N1CCC[C@H]1C(=O)N[C@@H](CC(C)C)C(=O)O)C(C)C | GHSR | calcium signal | antagonist | fluorescence | pIC50 | 5.96
COC(=O)c1ccc(NS(=O)(=O)c2c(C)[nH]c(C)c2C(=O)N2CCC(F)(F)C2)cc1Cl | DRD3 | β-arrestin recruitment | antagonist |  | pIC50 | 4.48
O=C(Nc1cccc(F)c1)Nc1ccc2c(c1)C=CCP(=O)(O)O2 | CA12 | enzyme activity | inhibitor | stopped-flow | pKi | < 5.00
Cc1[nH]c(C)c(S(=O)(=O)Nc2ccc(S(=O)(=O)F)c(Cl)c2)c1C(=O)N1CCC(F)(F)C1 | DRD3 | β-arrestin recruitment | antagonist |  | pIC50 | 6.03
O=C(Nc1ccc2c(c1)C=CCP(=O)(O)O2)c1ccc(Br)cc1 | CA12 | enzyme activity | inhibitor | stopped-flow | pKi | 7.07
